Data set [1] can be described thus: Selectivity index, ratio of IC50 for HEK293 cells to IC50 for Trypanosoma brucei brucei Lister 427. The class given is toxicity. The following applies: human, read-out: Ratio IC50. In outline: (§1)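 Ratio of mammalian MTT IC50 (48 h) to T. brucei MTS IC50 (48 h), both from quadruplicate dose–response fits.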
Data set [2] is described as follows: Selectivity index, ratio of IC50 for mouse RAW264.7 cells to IC50 for Trypanosoma brucei brucei Lister 427. The class given is toxicity. The following applies: read-out: Ratio IC50. A digest of the protocol:
as §1

Data set [3] concerns RAW264.7. Description: Cytotoxicity against mouse RAW264.7 cells after 48 hrs by MTT assay. The class given is cell-based. The settings on record: RAW264.7, 48 h. In outline: (§2)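 Cells kept in RPMI1640 with 10% heat-inactivated FBS, 2 mM L-glutamine, 1 mM pyruvate, pen-strep, 37 °C, 5% CO2. 3000 cells/well seeded 24 h, then exposed to graded concentrations (DMSO ≤0.1% final) for 48 h. Then 0.5 mg/mL MTT 3 h at 37 °C, DMSO solubilization, absorbance 570 nm. Quadruplicate data fitted to dose–response curves for IC50.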
On the technique in general: Formazan colour is commonly taken as a measure of viable cells.

In data set [4] the test system is Trypanosoma brucei brucei. Description: Antiparasitic activity against Trypanosoma brucei brucei Lister 427 assessed as reduction in parasite viability after 48 hrs by MTS assay. The data set is classed as functional, organism-based. The following applies: Lister 427, 48 h. A digest of the protocol:
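Bloodstream-form Lister 427 grown in HMI-9 with 10% FBS, 37 °C, 7.5% CO2. 5000 cells/well exposed to graded concentrations with 0.1% DMSO for 48 h at 37 °C. MTS/PMS reagent then added, 3 h at 37 °C, formazan read at 490 nm. Quadruplicate data normalized and fitted to dose–response curves for IC50 (Mean ± S.D.).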

Data set [5] deals with HEK293. Put plainly: Cytotoxicity against HEK293 cells after 48 hrs by MTT assay. The settings on record: Homo sapiens, HEK293, 48 h. The data set is classed as cell-based. A digest of the protocol: as §2

Usually IC50 stands for the midpoint of a concentration-inhibition curve. On to `O=C(Nc1ccc(NS(=O)(=O)C(F)(F)F)c(F)c1)c1ccc(Cl)cc1`, for which the values for the selectivity ratio in data set [1] and in data set [2] were under 2 and under 1, respectively. For the same compound, the values for the IC50 in data set [3], in data set [4] and in data set [5] were 8.27 µM, over 62.5 µM and 79 µM, respectively.

On to `Cc1cc(NC(=O)c2ccc(Cl)cc2)ccc1NS(C)(=O)=O`, for which the values for the selectivity ratio in data set [1] and in data set [2] were under 1 and under 2, respectively. Further, the IC50 in data set [3] was 69 µM; in data set [4] it was over 62.5 µM; in data set [5] it was 50.3 µM.

For `COc1cc(NC(=O)c2ccc(Cl)c([N+](=O)[O-])c2)ccc1NS(C)(=O)=O`, the selectivity ratio in data set [1] was under 3. The IC50 was over 250 µM in data set [3], over 62.5 µM in data set [4] and 164 µM in data set [5].

Turning to `CCS(=O)(=O)Nc1ccc(NC(=O)c2cc(C(F)(F)F)cc(C(F)(F)F)c2)cc1F`, the selectivity ratio in data set [1] and in data set [2] was over 28 each time. Also, the IC50 is over 250 µM in data set [3], 8.78 µM in data set [4] and over 250 µM in data set [5].

On to `CCS(=O)(=O)Nc1ccc(NC(=O)c2ccc(Cl)cc2)cc1C`, for which the selectivity ratio in data set [1] was under 3; in data set [2] it was under 2. The IC50 in data set [3] is 68.7 µM; in data set [4], over 62.5 µM; in data set [5], 125 µM.

With `CS(=O)(=O)Nc1ccc(NC(=O)c2ccc(Cl)c([N+](=O)[O-])c2)cc1Cl`, the selectivity ratio in data set [1] is under 4; in data set [2], under 1. Moreover, the concentration for half-maximal inhibition (IC50) in data set [3] was 43.6 µM; in data set [4], over 62.5 µM; in data set [5] it was 204 µM.

Turning to `CCS(=O)(=O)Nc1ccc(NC(=O)c2ccc(Cl)cc2)cc1F`, the selectivity ratio in data set [1] is under 1; in data set [2] it was under 3. The IC50 in data set [3] was 152 µM; in data set [4], over 62.5 µM; in data set [5] it was 53.4 µM.

As to `Cc1cc(NC(=O)c2ccc(Cl)c([N+](=O)[O-])c2)ccc1NS(C)(=O)=O`, the results for the selectivity ratio in data set [1] and in data set [2] were 10 and 14, respectively. The IC50 in data set [3] amounted to 108 µM; in data set [4], 7.57 µM; in data set [5] it was 73.1 µM.

Regarding `O=C(Nc1ccc(NS(=O)(=O)C(F)(F)F)c(Cl)c1)c1ccc(Cl)cc1`, the selectivity ratio was under 4 in data set [1] and under 1 in data set [2]. The IC50 in data set [3] was 47.1 µM; in data set [4], over 62.5 µM; in data set [5] it was 191 µM.

Consider `COc1cc(NC(=O)c2ccc(C#N)cc2)ccc1NS(C)(=O)=O`, for which the IC50 was over 250 µM in data set [3], over 62.5 µM in data set [4] and over 250 µM in data set [5].

As for `CS(=O)(=O)Nc1ccc(NC(=O)c2cc(C(F)(F)F)cc(C(F)(F)F)c2)cc1F`, the selectivity ratio in data set [1] is over 11; in data set [2], 5. Moreover, the IC50 was 125 µM in data set [3], 23.7 µM in data set [4] and over 250 µM in data set [5].

Take `COc1cc(NC(=O)c2ccc(C#N)cc2)ccc1NS(=O)(=O)C(F)(F)F`: the selectivity ratio in data set [1] and in data set [2] was over 26 in each case. For the same compound, the IC50 in data set [3] is over 250 µM; in data set [4] it was 9.48 µM; in data set [5], over 250 µM.

Consider `Cc1cc(NC(=O)c2ccc(Cl)cc2)ccc1NS(=O)(=O)C(F)(F)F`, for which the selectivity ratio in data set [1] is 5; in data set [2] it was 1. Besides, the IC50 in data set [4] was determined as 37.2 µM; in data set [5] it was 200 µM.

Consider `N#Cc1ccc(C(=O)Nc2ccc(NS(=O)(=O)C(F)(F)F)c(Cl)c2)cc1`, for which the selectivity ratio in data set [1] and in data set [2] was over 23 each time. In addition, the IC50 is over 250 µM in data set [3], 11 µM in data set [4] and over 250 µM in data set [5].

With `COc1cc(NC(=O)c2ccc(Cl)cc2)ccc1NS(=O)(=O)C(F)(F)F`, the values for the selectivity ratio in data set [1] and in data set [2] were over 5 and 2, respectively. The half-inhibitory concentration (IC50) in data set [3] was 108 µM; in data set [4], 45.6 µM; in data set [5], over 250 µM.

Regarding `CS(=O)(=O)Nc1ccc(NC(=O)c2cccc(C(F)(F)F)c2)cc1F`, in data set [2], the selectivity ratio is under 1. Further, the concentration for half-maximal inhibition (IC50) in data set [3] is 32.3 µM; in data set [4], over 62.5 µM; in data set [5], over 250 µM.

With `CS(=O)(=O)Nc1ccc(NC(=O)c2cc(C(F)(F)F)cc(C(F)(F)F)c2)cc1Cl`, the results for the selectivity ratio in data set [1] and in data set [2] were 18 and 7, respectively. The IC50 turned out to be 69.5 µM in data set [3], 10.1 µM in data set [4] and 185 µM in data set [5].

For the compound `COc1cc(NC(=O)c2ccc(Cl)c([N+](=O)[O-])c2)ccc1NS(=O)(=O)C(F)(F)F`, the selectivity ratio in data set [1] and in data set [2] was over 18 throughout. Besides, the results for the IC50 in data set [3], in data set [4] and in data set [5] were over 250 µM, 14.1 µM and over 250 µM, respectively.

Regarding `COc1cc(NC(=O)c2cc(C(F)(F)F)cc(C(F)(F)F)c2)ccc1NS(=O)(=O)C(F)(F)F`, the IC50 in data set [3] is over 250 µM; in data set [4], over 62.5 µM; in data set [5] it was over 250 µM.

For `COc1cc(NC(=O)c2ccc(Cl)cc2)ccc1NS(C)(=O)=O`, the selectivity ratio in data set [2] was under 2. The IC50 in data set [3] is 70 µM; in data set [4], over 62.5 µM; in data set [5], over 250 µM.

For the compound `CCS(=O)(=O)Nc1ccc(NC(=O)c2ccc(Cl)cc2)cc1OC`, in data set [2], the selectivity ratio was under 1. Further, the IC50 in data set [3] is 60.1 µM; in data set [4], over 62.5 µM; in data set [5], over 250 µM.

On to `CCS(=O)(=O)Nc1ccc(NC(=O)c2ccc(C#N)cc2)cc1OC`, for which the selectivity ratio in data set [2] is under 2. Besides, the values for the IC50 in data set [3], in data set [4] and in data set [5] were 66.4 µM, over 62.5 µM and over 250 µM, respectively.

For the compound `COc1cc(NC(=O)c2cc(C(F)(F)F)cc(C(F)(F)F)c2)ccc1NS(C)(=O)=O`, the selectivity ratio in data set [1] was under 1. In addition, the IC50 was over 250 µM in data set [3], over 62.5 µM in data set [4] and 42 µM in data set [5].

`CCS(=O)(=O)Nc1ccc(NC(=O)c2ccc(C#N)cc2)cc1C`: in data set [2], the selectivity ratio was under 2. Also, the IC50 is 109 µM in data set [3], over 62.5 µM in data set [4] and over 250 µM in data set [5].

`CS(=O)(=O)Nc1ccc(NC(=O)c2cccc(C(F)(F)F)c2)cc1Cl`: the IC50 was over 250 µM in data set [3], over 62.5 µM in data set [4] and over 250 µM in data set [5].

On to `Cc1cc(NC(=O)c2ccc(Cl)c([N+](=O)[O-])c2)ccc1NS(=O)(=O)C(F)(F)F`, for which the selectivity ratio in data set [2] was under 2. Besides, the results for the IC50 in data set [3], in data set [4] and in data set [5] were 89.8 µM, over 62.5 µM and over 250 µM, respectively.

Consider `CS(=O)(=O)Nc1ccc(NC(=O)c2ccc(C#N)cc2)cc1F`, for which the IC50 was over 250 µM in data set [3], over 62.5 µM in data set [4] and over 250 µM in data set [5].

For `CS(=O)(=O)Nc1ccc(NC(=O)c2ccc(C#N)cc2)cc1Cl`, the IC50 is over 250 µM in data set [3], over 62.5 µM in data set [4] and over 250 µM in data set [5].

With `Cc1cc(NC(=O)c2ccc(C#N)cc2)ccc1NS(=O)(=O)C(F)(F)F`, in data set [2], the selectivity ratio is under 3. The values for the half-inhibitory concentration (IC50) in data set [3], in data set [4] and in data set [5] were 135 µM, over 62.5 µM and over 250 µM, respectively.

For the compound `COc1cc(NC(=O)c2cccc(C(F)(F)F)c2)ccc1NS(C)(=O)=O`, the selectivity ratio in data set [2] was under 2. Also, the IC50 in data set [3] is 84.8 µM; in data set [4] it was over 62.5 µM; in data set [5], over 250 µM.

The values above are taken from ChEMBL document CHEMBL4480436, “Lead optimization of selective tubulin inhibitors as anti-trypanosomal agents” (Bioorg Med Chem, 2019).
